Assay results reported in ChEMBL document CHEMBL1152649, “Synthesis, cytotoxicity and human telomerase inhibition activities of a series of 1,2-heteroannelated anthraquinones and anthra[1,2-d]imidazole-6,11-dione homologues” (2009).

Key:
[1] = Cytotoxicity against human H1299 cells at 1 uM after 48 hrs by MTT assay; type: functional; conditions: NCI-H1299, 48 h
Outline: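 H1299 non-small cell lung cancer cells were grown in RPMI 1640 with 10% FBS, penicillin and streptomycin at 37 °C under 5% CO2. About 2 × 10³ cells per well were seeded and left 24 h. Compounds were dissolved fresh in DMSO, diluted into complete medium and applied for 48 h. MTT was then added for 4 h at 37 °C, followed by lysis buffer (20% SDS, 50% DMF) for 16 h, and absorbance was read at 550 nm.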

SW-620 [2] = assay: Antiproliferative activity against human SW620 cells assessed as cell growth at 10 uM; type: functional; conditions: read-out: Activity
Outline: (§1)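 NCI 60 cell line panel, single dose (10^-5 M), run per the Developmental Therapeutics Program protocol (one dose mean graph). Each result is the growth percentage of treated cells relative to untreated control cells.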

MDA-MB-435 = assay: Antiproliferative activity against human MDA-MB-435 cells assessed as cell growth at 10 uM; type: functional; conditions: read-out: Activity
Outline: (§2)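 NCI 60 cell line panel, single-dose screen (10^-5 M) run by the developmental therapeutics program protocol. Results are given as growth percent of treated cells relative to untreated control cells for each line.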

MDA-MB-468 = assay: Antiproliferative activity against human MDA-MB-468 cells assessed as cell growth at 10 uM; type: functional; conditions: read-out: Activity; outline: as §2
HL-60(TB) [3] = assay: Antiproliferative activity against human HL-60(TB) cells assessed as cell growth at 10 uM; type: functional; conditions: read-out: Activity
Outline: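 NCI Developmental Therapeutics Program 60-cell-line one-dose screen at 10^-5 M. Readout is growth percentage of treated cells relative to untreated control cells.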

K562 [4] = assay: Antiproliferative activity against human K562 cells assessed as cell growth at 10 uM; type: functional; conditions: read-out: Activity; outline: as §2
SR = assay: Antiproliferative activity against human SR cells assessed as cell growth at 10 uM; type: functional; conditions: read-out: Activity; outline: as §1
A498 [5] = assay: Antiproliferative activity against human A498 cells assessed as cell growth at 10 uM; type: functional; conditions: read-out: Activity; outline: as §2
SN12C = assay: Antiproliferative activity against human SN12C cells assessed as cell growth at 10 uM; type: functional; conditions: read-out: Activity; outline: as §2
LOX IMVI = assay: Antiproliferative activity against human LOXIMVI cells assessed as cell growth at 10 uM; type: functional; conditions: read-out: Activity; outline: as §2
Malme-3M = assay: Antiproliferative activity against human MALME-3M cells assessed as cell growth at 10 uM; type: functional; conditions: read-out: Activity; outline: as §2
SF-539 [6] = assay: Antiproliferative activity against human SF539 cells assessed as cell growth at 10 uM; type: functional; conditions: read-out: Activity; outline: as §2
SNB-19 = assay: Antiproliferative activity against human SNB19 cells assessed as cell growth at 10 uM; type: functional; conditions: read-out: Activity; outline: as §2
HOP-92 = assay: Antiproliferative activity against human HOP92 cells assessed as cell growth at 10 uM; type: functional; conditions: read-out: Activity; outline: as §2
NCI-H226 = assay: Antiproliferative activity against human NCI-H226 cells assessed as cell growth at 10 uM; type: functional; conditions: read-out: Activity; outline: as §2
HCT-15 = assay: Antiproliferative activity against human HCT15 cells assessed as cell growth at 10 uM; type: functional; conditions: read-out: Activity; outline: as §2
[7] = molecular target: Telomerase reverse transcriptase (Homo sapiens) (UniProt O14746); assay: Inhibition of TERT in human H1299 cells assessed as residual transcriptional activity at 100 uM after 24 hrs by SEAP reporter gene assay; values are per cent of control
Chain of Telomerase reverse transcriptase (Homo sapiens) (O14746 whole entry): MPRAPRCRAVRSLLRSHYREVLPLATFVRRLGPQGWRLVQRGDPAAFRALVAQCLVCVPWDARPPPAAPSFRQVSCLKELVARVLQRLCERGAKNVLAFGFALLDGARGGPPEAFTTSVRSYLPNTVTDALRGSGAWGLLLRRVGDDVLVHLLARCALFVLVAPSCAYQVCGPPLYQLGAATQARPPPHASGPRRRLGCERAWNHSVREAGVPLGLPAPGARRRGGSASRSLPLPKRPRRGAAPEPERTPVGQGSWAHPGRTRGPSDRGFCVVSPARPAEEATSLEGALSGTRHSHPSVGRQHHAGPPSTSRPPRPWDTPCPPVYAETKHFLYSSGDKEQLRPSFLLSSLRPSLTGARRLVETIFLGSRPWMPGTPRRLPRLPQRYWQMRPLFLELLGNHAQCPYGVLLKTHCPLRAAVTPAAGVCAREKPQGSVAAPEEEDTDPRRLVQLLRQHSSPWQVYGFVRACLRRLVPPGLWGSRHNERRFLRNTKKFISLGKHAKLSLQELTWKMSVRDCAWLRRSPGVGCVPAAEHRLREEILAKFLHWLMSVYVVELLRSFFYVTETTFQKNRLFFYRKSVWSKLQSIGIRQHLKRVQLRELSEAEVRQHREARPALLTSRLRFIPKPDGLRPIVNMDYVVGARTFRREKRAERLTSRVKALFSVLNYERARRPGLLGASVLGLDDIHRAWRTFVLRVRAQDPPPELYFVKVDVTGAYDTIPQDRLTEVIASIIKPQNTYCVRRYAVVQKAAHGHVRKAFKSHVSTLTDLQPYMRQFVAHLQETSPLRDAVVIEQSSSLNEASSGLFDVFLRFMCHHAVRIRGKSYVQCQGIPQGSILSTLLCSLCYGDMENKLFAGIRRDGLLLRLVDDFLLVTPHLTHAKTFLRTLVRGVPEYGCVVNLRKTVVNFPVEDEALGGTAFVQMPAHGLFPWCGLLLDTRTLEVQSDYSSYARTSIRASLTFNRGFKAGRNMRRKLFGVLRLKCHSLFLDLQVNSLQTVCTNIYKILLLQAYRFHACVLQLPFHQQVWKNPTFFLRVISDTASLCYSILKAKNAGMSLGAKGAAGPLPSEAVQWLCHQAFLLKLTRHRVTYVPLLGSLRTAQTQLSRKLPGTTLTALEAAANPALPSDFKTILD

[8] = Growth inhibition of human Hs 578T cells; type: functional
Outline: (§3)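 NCI 60 cancer cell line screen run per the Developmental Therapeutics Program protocol. Dose–response curves were plotted against log10 drug concentration for each cell line within its subpanel, and mean graph midpoint values were calculated.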

T47D = assay: Growth inhibition of human T47D cells; type: functional
Outline: (§4)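 Assayed in the NCI 60 human cancer cell line panel under the Developmental Therapeutics Program protocol. For each line, dose–response curves were plotted against log10 drug concentration. In the one-dose screen at 10^-5 M, growth was given as percent of untreated control cells, and mean graph midpoint values were averaged.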

HOP-62 = assay: Antiproliferative activity against human HOP62 cells assessed as cell growth at 10 uM; type: functional; conditions: read-out: Activity; outline: as §2
CCRF-CEM = assay: Growth inhibition of human CCRF-CEM cells; type: functional; outline: as §3
HL-60(TB) [9] = assay: Growth inhibition of human HL-60(TB) cells; type: functional
Outline: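 NCI 60-cell-line panel run under the Developmental Therapeutics Program protocol. Dose-response curves are plotted against log10 drug concentration for each cell line within its subpanel, and GI50 is read from these curves.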

K562 [10] = assay: Growth inhibition of human K562 cells; type: functional; outline: as §3
MOLT-4 = assay: Growth inhibition of human MOLT4 cells; type: functional; outline: as §3
[11] = Growth inhibition of human […] cells; type: functional; outline: as §4
A549 = assay: Growth inhibition of human A549 cells; type: functional; outline: as §3
EKVX = assay: Growth inhibition of human EKVX cells; type: functional; outline: as §3
NCI-H23 = assay: Growth inhibition of human NCI-H23 cells; type: functional; outline: as §3
SW-620 [12] = assay: Growth inhibition of human SW620 cells; type: functional; outline: as §4
SF-539 [13] = assay: Growth inhibition of human SF539 cells; type: functional; outline: as §4
U-251 = assay: Growth inhibition of human U251 cells; type: functional; outline: as §4
SK-MEL-28 = assay: Growth inhibition of human SK-MEL-28 cells; type: functional; outline: as §4
OVCAR-3 = assay: Growth inhibition of human OVCAR-3 cells; type: functional; outline: as §3
OVCAR-4 = assay: Growth inhibition of human OVCAR4 cells; type: functional; outline: as §3
SK-OV-3 = assay: Growth inhibition of human SKOV3 cells; type: functional; outline: as §4
A498 [14] = assay: Growth inhibition of human A498 cells; type: functional; outline: as §3
RXF 393 = assay: Growth inhibition of human RXF393 cells; type: functional; outline: as §4
TK-10 = assay: Growth inhibition of human TK10 cells; type: functional; outline: as §4
PC-3 = assay: Growth inhibition of human PC3 cells; type: functional; outline: as §4
[15] = read-out: LC50 (the source's name)

With `N#Cc1ccc(-c2nc3ccc4c(c3[nH]2)C(=O)c2ccccc2C4=O)cc1` the viability at 1 µM [1] was 80%, the growth at 10 µM (SW-620 [2]) was 89.4% and the growth at 10 µM (MDA-MB-435) was 113%. The growth at 10 µM (MDA-MB-468) was 95%, the growth at 10 µM (HL-60(TB) [3]) was 145% and the growth at 10 µM (K562 [4]) was 54.9%. It also gave a growth at 10 µM (SR) of 84.1%, a growth at 10 µM (A498 [5]) of 96.2% and a growth at 10 µM (SN12C) of 105%. The growth at 10 µM (LOX IMVI) was 101%, the growth at 10 µM (Malme-3M) was 201% and the growth at 10 µM (SF-539 [6]) was 104%. For the same molecule, the growth at 10 µM (SNB-19) was 97.8%, the growth at 10 µM (HOP-92) was 56.2% and the growth at 10 µM (NCI-H226) was 103%. It also gave a growth at 10 µM (HCT-15) of 101% and a residual activity [7] of 30%.

With `CCc1nc2ccc3c(c2[nH]1)C(=O)c1ccccc1C3=O` the GI50 [8] was over 100 µM, the TGI [8] was over 100 µM and the GI50 (T47D) was 3.3 µM. For the same molecule, the TGI (T47D) was over 100 µM, the viability at 1 µM [1] was 88% and the growth at 10 µM (HOP-62) was 97.7%. For the same molecule, the growth at 10 µM (SW-620 [2]) was 73.1%, the growth at 10 µM (MDA-MB-435) was 84.4% and the growth at 10 µM (HL-60(TB) [3]) was 41.8%. For the same molecule, the growth at 10 µM (K562 [4]) was 64.4%, the growth at 10 µM (SR) was 52.5% and the growth at 10 µM (A498 [5]) was 28.9%. For the same molecule, the growth at 10 µM (SN12C) was 68.5%, the growth at 10 µM (LOX IMVI) was 40% and the growth at 10 µM (Malme-3M) was 56.9%. For the same molecule, the growth at 10 µM (SF-539 [6]) was 83.2%, the growth at 10 µM (SNB-19) was 74.9% and the GI50 (CCRF-CEM) was 16.5 µM. It also gave a TGI (CCRF-CEM) of over 100 µM, a CC50 (CCRF-CEM; [15]) of over 100 µM and a GI50 (HL-60(TB) [9]) of 2720 nM. It also gave a TGI (HL-60(TB) [9]) of 64.1 µM, a CC50 (HL-60(TB) [9]; [15]) of over 100 µM and a GI50 (K562 [10]) of over 100 µM. The TGI (K562 [10]) was over 100 µM, the GI50 (MOLT-4) was 4.22 µM and the TGI (MOLT-4) was over 100 µM. The CC50 (MOLT-4; [15]) was over 100 µM, the GI50 [11] was 4.16 µM and the TGI [11] was over 100 µM. It also gave a CC50 [11, 15] of over 100 µM, a GI50 (A549) of 28.5 µM and a TGI (A549) of over 100 µM. For the same molecule, the CC50 (A549; [15]) was over 100 µM, the GI50 (EKVX) was 4.6 µM and the TGI (EKVX) was over 100 µM. It also gave a CC50 (EKVX; [15]) of over 100 µM, a GI50 (NCI-H23) of 12.1 µM and a TGI (NCI-H23) of over 100 µM. The CC50 (NCI-H23; [15]) was over 100 µM, the GI50 (SW-620 [12]) was 19.8 µM and the TGI (SW-620 [12]) was over 100 µM. It also gave a CC50 (SW-620 [12]; [15]) of over 100 µM, a GI50 (SF-539 [13]) of 11.7 µM and a TGI (SF-539 [13]) of over 100 µM. The CC50 (SF-539 [13]; [15]) was over 100 µM, the GI50 (U-251) was 16.3 µM and the TGI (U-251) was over 100 µM. The CC50 (U-251; [15]) was over 100 µM, the GI50 (SK-MEL-28) was over 100 µM and the TGI (SK-MEL-28) was over 100 µM. For the same molecule, the CC50 (SK-MEL-28; [15]) was over 100 µM, the GI50 (OVCAR-3) was 16.5 µM and the TGI (OVCAR-3) was over 100 µM. It also gave a CC50 (OVCAR-3; [15]) of over 100 µM, a GI50 (OVCAR-4) of 25.7 µM and a TGI (OVCAR-4) of over 100 µM. The CC50 (OVCAR-4; [15]) was over 100 µM, the GI50 (SK-OV-3) was 2590 nM and the TGI (SK-OV-3) was over 100 µM. The CC50 (SK-OV-3; [15]) was over 100 µM, the GI50 (A498 [14]) was over 100 µM and the TGI (A498 [14]) was over 100 µM. It also gave a CC50 (A498 [14]; [15]) of over 100 µM, a GI50 (RXF 393) of 6.95 µM and a TGI (RXF 393) of over 100 µM. It also gave a CC50 (RXF 393; [15]) of over 100 µM, a GI50 (TK-10) of 12.1 µM and a TGI (TK-10) of over 100 µM. It also gave a CC50 (TK-10; [15]) of over 100 µM, a GI50 (PC-3) of 28.2 µM and a TGI (PC-3) of over 100 µM. It also gave a CC50 (PC-3; [15]) of over 100 µM, a growth at 10 µM (HOP-92) of 41.4% and a growth at 10 µM (NCI-H226) of 75.9%. The growth at 10 µM (HCT-15) was 42.2% and the residual activity [7] was 25%.

`CC1(C)Nc2ccc3c(c2N1)C(=O)c1ccccc1C3=O` showed a viability at 1 µM [1] of 98%, a growth at 10 µM (SW-620 [2]) of 91.7% and a growth at 10 µM (MDA-MB-435) of 125%. For the same molecule, the growth at 10 µM (MDA-MB-468) was 77.2%, the growth at 10 µM (HL-60(TB) [3]) was 129% and the growth at 10 µM (K562 [4]) was 101%. For the same molecule, the growth at 10 µM (SR) was 72.4%, the growth at 10 µM (A498 [5]) was 80.6% and the growth at 10 µM (SN12C) was 92%. It also gave a growth at 10 µM (LOX IMVI) of 61.9%, a growth at 10 µM (Malme-3M) of 155% and a growth at 10 µM (SF-539 [6]) of 93.6%. The growth at 10 µM (SNB-19) was 94.3%, the growth at 10 µM (HOP-92) was 5.1% and the growth at 10 µM (NCI-H226) was 89.7%. The growth at 10 µM (HCT-15) was 64.6% and the residual activity [7] was 9%.
